Compound activity deposited in PubChem by several laboratories.
NR1D1 modulator = modulators of human Rev-erb alpha DNA binding; P20393; Rev-erbα–FITC-DNA binding, fluorescence polarization, 90 min; activity, % at 10 µM; 370,000 compounds, 0.79% hits; AID 1259318;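 active = activity above about 14%, limit read from the data; passing the limit was not always enough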;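 also: 0% = DMSO wells with 35 nM protein and 100% = DMSO wells with 750 nM protein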
MC4R antag cAMP = antagonists of human melanocortin 4 receptor (MC4R); 360,000 compounds, 0.48% hits; inhibition, % at 6.5 µM; MC4R-expressing cells, MTII-stimulated cAMP, LANCE TR-FRET;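 active = inhibition above its plate's cutoff, the mean of tested wells on that plate plus 3 SD, cut at about 29% in these data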;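 also: 0% = Melanotan II alone and 100% = Melanotan II plus saturating MCL0020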
Target sequence (P32245 whole entry, looked up): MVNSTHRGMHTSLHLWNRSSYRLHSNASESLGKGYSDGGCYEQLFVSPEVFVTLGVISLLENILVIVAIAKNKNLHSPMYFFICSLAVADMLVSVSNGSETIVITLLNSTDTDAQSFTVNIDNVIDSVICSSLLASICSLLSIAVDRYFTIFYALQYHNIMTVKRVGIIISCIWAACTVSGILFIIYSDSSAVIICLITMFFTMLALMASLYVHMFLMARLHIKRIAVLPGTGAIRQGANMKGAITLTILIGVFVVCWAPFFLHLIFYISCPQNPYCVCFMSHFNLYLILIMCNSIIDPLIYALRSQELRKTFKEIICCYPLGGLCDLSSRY
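Assay system: U2OS-MC4R stable cell line; Also added: Melanotan II; Technique: Eu-cAMP/anti-cAMP TR-FRET, emission 671 nm; Times: 30-min compound, 1-h challenge, 1-h detection, room temperature.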
NTR1 ag = agonists of human neurotensin receptor NTR1 | P30989 | AID 493036 | NTR1-U2OS beta-arrestin-GFP spot imaging, agonist mode | 330,000 compounds, 0.17% hits | activation, % at 20 µM;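 active = activation at or above 40% of the spot to cytoplasm intensity ratio, with at least 20 cells analyzed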;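 also: 0% = DMSO without peptide and 100% = 100 nM NTR1 peptide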
PG9 binder = small molecules binding HIV-1 gp120 antibody PG9; TR-FRET gp120-PG9 antibody binding; inhibition, % at 6.7 µM; 360,000 compounds, 0.43% hits; in the data active = inhibition above about 8.5%
MC4R ag barr = agonists of human melanocortin 4 receptor (MC4R) beta-arrestin. P32245. U2OS MC4R beta-arrestin complementation, luminescence; percent of melanotan II response, DMSO zero. activation, % at 8.9 µM. 360,000 compounds, 0.98% hits. AID 540308;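 active = activation above a per-plate cutoff, the mean activation of sample wells on that plate plus 3 SD, cut at about 8% in these data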
cAMP nonselect = counter-screen for MC4R antagonists: nonselective cAMP signaling inhibitors | shares compounds with MC4R antag cAMP | parental U2OS, forskolin cAMP, LANCE TR-FRET | inhibition, % at 6.5 µM | 1,600 compounds, 26% hits | AID 602193;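 active = mean inhibition over triplicates above the low-control well mean plus 3 SD, set per campaign, cut at about 13% in these data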;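 also: signal is single emission at 671 nm which falls as cellular cAMP rises; 0% = forskolin-stimulated wells and 100% = buffer without forskolin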
MC4R cAMP antag = human MC4R cAMP antagonism confirmation | shares compounds with MC4R antag cAMP | MC4R-expressing cells, MTII-stimulated cAMP, TR-FRET | inhibition, % at 6.5 µM | 1,600 compounds, 27% hits | AID 602195; in the data active = inhibition above about 29%;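 also: 0% = agonist stimulated wells alone and 100% = agonist stimulated wells plus saturating reference antagonist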
Active calls of the source: *; nt = no result shown; ! = repeats disagree. Hits are enriched below; roughly 2.5% of the tested compounds scored in any of these assays.

SMILES	NR1D1 modulator	MC4R antag cAMP	NTR1 ag	PG9 binder	MC4R ag barr	cAMP nonselect	MC4R cAMP antag
Cc1ccc(NC(=S)c2nc3ccccc3s2)cc1	-2	3	7	-1	4	nt	nt
COC(=O)c1cc(S(=O)(=O)N2CCN(c3ccccc3F)CC2)c[nH]1	2	1	0	-2	0	nt	nt
COc1cccc(CC(=O)O[C@@H]2CCC[C@@]3(C(=O)N(Cc4ccccc4)c4ccccc43)[C@H]2NC(=O)CCc2ccccc2)c1	7	nt	nt	nt	nt	nt	nt
Cc1ccc(-c2cnc3n2CCCCC3)cc1	3	33*	1	0	3	-3	-8
C=CCN1[C@@H](C)COc2cccc(N3CCSCC3)c2S1(=O)=O	0	nt	nt	nt	nt	nt	nt
CC(C)(C)OC(=O)NCc1ccc(NC(=O)c2nc[nH]c2C(=O)NCCCNC(=O)c2[nH]cnc2C(=O)Nc2ccc(CNC(=O)OC(C)(C)C)cc2)cc1	nt	31*	12	nt	8.7*	3	8
Cc1cc(C)cc(NC(=O)Cn2nnc(C(=O)NCc3ccc4c(c3)OCO4)c2N)c1	9	5	0	-1	6	nt	nt
O=C(NCCc1ccccc1)OCc1cn(Cc2cccc(Cl)c2)nn1	6	nt	nt	nt	nt	nt	nt
COC(=O)[C@]12C[C@H](CC(=O)N3CCC(c4ccccc4)CC3)C(=O)N(CCc3ccc(OC)c(OC)c3)C1=C[C@H](C(C)C)O[C@@H]2C1CC1	0	nt	nt	nt	nt	nt	nt
COC(=O)C(Cc1ccc(O)cc1)NC(=O)c1ccccc1 (stereo unspecified)	0	49*	1	2	0	16*	41*
CCOC(=O)c1c(NC(=O)C(C)OC(=O)C2=COCCO2)sc2c1CCCC2 (stereo unspecified)	nt	36*	34	nt	0	0	19
O=C(Nc1ccccc1C(F)(F)F)c1c(F)cccc1Cl	0	30*	-1	0	2	1	-6
COC(=O)[C@H](Cc1ccccc1)N1CC=CS1(=O)=O	10	nt	nt	0	nt	nt	nt
COc1ccc(/C=N/NC(=O)c2sc3nc(C)cc(C)c3c2N)cc1	4	3	1	1	0	nt	nt
Nn1c(SCC(=O)Nc2cccc3ccccc23)nnc1-c1n[nH]c2c1CCC2	-5	nt	nt	nt	nt	nt	nt
CC(=O)OC1OCCOC1NC(=S)Nc1ccc(C)cc1 (stereo unspecified)	0	32*	3	1	-1	1	-8
O=C(COC(=O)c1cc(S(=O)(=O)N2CCCC2)ccc1O)Nc1ccc(S(=O)(=O)N2CCOCC2)cc1	-3	33*	-1	-1	2	-10	-26
S=C(NC1CC1)NC1CCCc2ccccc21 (stereo unspecified)	-1	28*	0	-1	3	6	4
Cc1cc2c(=Cc3ccc(N(C)C)cc3)c3ccccc3n2[n+]1C	7	-33	nt	-30	-4	nt	nt
CCC(Sc1nc2n[nH]c(C)c2c(=N)n1-c1ccc(C)c(Cl)c1)C(=O)N1CCOCC1 (stereo unspecified)	nt	29*	2	nt	0	6	35*
CCOCCCNC(=O)C1CCN(S(=O)(=O)c2cc3c(cc2Br)CCN3C(=O)CC)CC1	0	nt	nt	nt	nt	nt	nt
COc1ccccc1NC(=O)COC(=O)c1cc(C)nc2ccccc12	0	8	1	1	0	nt	nt
COc1ccc(S(=O)(=O)NNC(=O)c2cccs2)cc1	-4	33*	0	-2	0	1	-5
CCC(C)(C)NC(=O)CN(CC1CCCO1)C(=O)CCC(=O)Nc1nccs1 (stereo unspecified)	-1	35*	-2	0	0	-4	-6
CCN1CCN(C(=O)c2cc(S(=O)(=O)Nc3ccc(S(C)(=O)=O)cc3)ccc2Cl)CC1	0	30*	-1	1	2	-10	-27
SMILES	NR1D1 modulator	MC4R antag cAMP	NTR1 ag	PG9 binder	MC4R ag barr	cAMP nonselect	MC4R cAMP antag
CN1/C(=C\C=C2/SC(=S)N(CC(=O)O)C2=O)C(C)(C)c2ccccc21	-14	-4	-2	-12	-9	nt	nt
COc1ccccc1CNC(=O)c1oc2ccc(S(=O)(=O)N3CCCC3)cc2c1C	nt	29*	2	nt	0	4	12
COc1ccc(-c2sc3ccccc3c2-c2ccc(O)cc2)cc1	-2	7	26	0	0	nt	nt
O=c1[nH]c(/C=C/c2ccccc2F)nc2ccccc12	-10	-22	2	1	2	nt	nt
COc1cc(C2C(C(=O)c3cc4ccccc4o3)=C(O)C(=O)N2c2cc(C)on2)cc(OC)c1OC (stereo unspecified)	-2	19	1	2	-3	nt	nt
CC1=CC(=O)C(C(C)C)=C/C1=N/OS(=O)(=O)c1ccccc1	-5	71*	26	0	31*	36*	91*
O=[N+]([O-])c1cc(S(=O)(=O)C(F)(F)F)ccc1Sc1nc2ccccc2[nH]1	-8	30*	10	-4	-1	6	40*
CCOCC(=O)Nc1ccccc1C(=O)O	3	30*	1	0	-1	1	-14
CN(Cc1ccccc1)C(=O)OCc1cn(Cc2cccc(F)c2)nn1	1	nt	nt	nt	nt	nt	nt
O=C(COC(=O)CNS(=O)(=O)c1ccc(F)c(F)c1F)Nc1ccc(OC(F)F)cc1	7	29*	1	-1	-3	9	18
Cc1cccc(NC(=O)CSc2ncnc3sc(C)c(C)c23)n1	-2	2	2	1	-3	nt	nt
C[C@H](O)[C@@H]1C(=O)N2CCc3c([nH]c4c(-c5ccc6c(c5)OCO6)cccc34)[C@@H]2C[C@@H]1N(C)C(=O)c1ccccc1F	6	nt	nt	nt	nt	nt	nt
Cc1[nH]c(=O)[nH]c(=O)c1S(=O)(=O)Nc1cccc([N+](=O)[O-])c1C	5	30*	-1	2	0	1	-8
O=C(N[C@@H](Cc1ccccc1)C(=O)OCC(=O)N1CCOCC1)c1cccs1	0	13	-1	0	-1	nt	nt
CCCc1c(C(=O)Nc2ccc(F)cc2F)cnn1-c1ccccc1	-1	-2	0	0	-2	nt	nt
Cc1cc(=O)[nH]c(N/N=C/c2c(F)c(F)c(F)c(F)c2F)n1	-5	29*	-2	-1	0	14*	20
O=C(Nc1ccccc1Cl)OC1CC2CC1[C@H]1CCCCN1[C@H]2Cc1ccccc1 (stereo partly specified)	4	nt	nt	nt	nt	nt	nt
O=C(NCCCNc1ccc([N+](=O)[O-])cc1)C(F)(F)F	6	2	-1	0	-3	nt	nt
COCCCC1CCN(Cc2nc(Cc3ccccc3Cl)no2)CC1	3	5	-1	-2	-2	nt	nt
